Screening data (PubChem BioAssay)
ASAP1 inh = inhibitors of human ASAP1 ArfGAP activity | Q9ULH1 | ASAP1-stimulated ARF1 GTP hydrolysis, GDP FP detection | inhibition, % at 16.5 µM | hit rate 0.19% among 360,000 | AID 624377; in the data active = inhibition above about 25%
MBD2 inh = blocks human MBD2 binding to methylated DNA; inhibition, % at 4.4 µM; Q9UBB5; AID 686964; hit rate 0.31% among 370,000; TR-FRET, MBD2 binding to methylated oligonucleotide; in the data active = inhibition above about 13%
Target sequence (Q9UBB5 whole entry, looked up): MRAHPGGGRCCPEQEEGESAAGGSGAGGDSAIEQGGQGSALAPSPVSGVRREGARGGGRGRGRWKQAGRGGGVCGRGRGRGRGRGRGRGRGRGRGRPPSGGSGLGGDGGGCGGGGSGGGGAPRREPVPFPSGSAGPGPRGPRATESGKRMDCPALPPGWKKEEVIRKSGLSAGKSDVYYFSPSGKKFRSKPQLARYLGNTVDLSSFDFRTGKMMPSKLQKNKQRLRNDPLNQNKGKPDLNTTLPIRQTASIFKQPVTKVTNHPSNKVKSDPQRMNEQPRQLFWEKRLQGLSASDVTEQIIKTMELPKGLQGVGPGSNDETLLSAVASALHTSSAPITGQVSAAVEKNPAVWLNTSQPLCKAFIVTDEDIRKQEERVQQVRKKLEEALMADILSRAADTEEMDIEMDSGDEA
LEDGF integ inh = blocks HIV-1 LEDGF/p75-dependent DNA integration; TR-FRET IN-LEDGF/p75 DNA integration, Eu/Cy5; inhibition, % at 3.7 µM; hit rate 0.64% among 370,000;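 active = inhibition above the screen-wide mean plus 3 SD, cut at about 13% in these data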;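 also: signal is the Cy5 over europium emission ratio at 671 and 618 nm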
ARFGAP1 inh = inhibitors of rat ARFGAP1; Q62848; Arfgap1-stimulated ARF1 GTP hydrolysis, GDP FP detection; inhibition, % at 16.5 µM; hit rate 0.26% among 360,000; AID 651572;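 active = inhibition above a per-plate limit, mean inhibition of low control wells plus 3 SD, cut at about 25% in these data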
Target sequence (Q62848 1-136 limits assumed): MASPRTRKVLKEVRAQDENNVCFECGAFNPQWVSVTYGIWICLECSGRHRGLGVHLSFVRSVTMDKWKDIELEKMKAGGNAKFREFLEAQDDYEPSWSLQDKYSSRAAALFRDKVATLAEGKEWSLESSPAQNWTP
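Assay system: Rat Arfgap1 GAP domain (His6, aa 1-136), purified enzyme | Buffer or medium: HEPES 25 mM pH 7.5, NaCl 150 mM, MgCl2, DTT | Schedule: GTP hydrolysis reaction 2 h at 25 °C | Signal: FP of antibody-bound GDP Alexa 633 tracer, ex 620/em 688 nm | Measure: Percent inhibition of Arfgap1-stimulated GTP hydrolysis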
UHRF1 MBD2 ctr = blocks human UHRF1 binding to methylated DNA | Q96T88 | inhibition, % at 4.4 µM | UHRF1 binding to methylated oligo, TR-FRET | hit rate 0.75% among 370,000;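 also: UHRF1 SRA domain binding a hemimethylated CpG hairpin DNA probe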
TCR-CD3 inh = blocks the human TCR-CD3 interaction; hit rate 0.37% among 360,000; TAMRA-labeled TCR probe fluorescence, biochemical; inhibition, % at 9.4 µM; in the data active = inhibition above about 19%;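 also: recombinant mutant TCR 2C K166C tagged with TAMRA read by polarization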
UHRF1 DNA bind = counter-screen for MBD2 inhibitors: human UHRF1 methylated DNA binding inhibitors; shares compounds with MBD2 inh; inhibition, % at 4.4 µM; hit rate 25% among 1,000; UHRF1 binding to methylated oligonucleotide, TR-FRET;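 also: UHRF1 SRA domain binding a labeled hemimethylated CpG hairpin DNA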
MBD2 DBD conf = confirmation of human MBD2-DBD methylated oligonucleotide binding inhibitors; shares compounds with MBD2 inh; TR-FRET MBD2-DBD binding to methylated oligonucleotide; inhibition, % at 4.4 µM; hit rate 26% among 1,000; AID 720531; in the data active = inhibition above about 14%
Each line names hits and unclear results; the compound was inactive in the other large screens (follow-up assays come after a bar, where shown). In the library only some 2% were active in any assay of this set; here they are far more common. Rule as the data show it, unless noted: active = inhibition above about 21%; inactive = the rest.

COC(=O)C1C(O)=C(C=Nc2ccccc2)C(=O)CC1(C)C (stereo not given)	none
COC(=O)c1ccc(OCc2cc(=O)n3ccsc3n2)cc1	MBD2 inh 13.4 | UHRF1 DNA bind inactive | MBD2 DBD conf inactive
O=C1C=C(c2ccc(C(=O)O)cc2)C[C@@H](c2ccc3c(c2)OCO3)C1	MBD2 inh 16 | UHRF1 DNA bind inactive | MBD2 DBD conf inactive
CCOC(=O)N1CCN(C(=O)C[C@H]2C[C@@]3(C(=O)OC)C(=C[C@H](COCc4ccccc4)O[C@@H]3C)N(Cc3ccccc3)C2=O)CC1	none (no result: ASAP1 inh, ARFGAP1 inh, TCR-CD3 inh)
CC(C(=O)Nc1cccnc1)C1Sc2ccccc2NC1=O (stereo not given)	MBD2 inh 78 | UHRF1 DNA bind inactive | MBD2 DBD conf inactive
COc1ccc(S(=O)(=O)N2CCN(C(=O)CCc3c[nH]c4ccccc34)CC2)cc1	MBD2 inh 47.6 | UHRF1 DNA bind inactive | MBD2 DBD conf inactive
O=C(NNC(=O)c1ccc(Br)s1)c1csc(N2CCOCC2)n1	none
O=C(Nc1ccccc1N1CCOCC1)c1ccc(F)c(S(=O)(=O)N2CCOCC2)c1	none
CCOC(=O)C1=C(COC(=O)c2cccnc2Cl)NC(=O)NC1C (stereo not given)	MBD2 inh 19.1 | UHRF1 DNA bind inactive | MBD2 DBD conf inactive
COc1ccc(N(C(=O)Cc2cccs2)C(C(=O)NC2CCCCC2)c2cccn2C)cc1OC (stereo not given)	none
CC(C)C[C@H](NC(C)(C)C(=O)NC1CCCCC1)C(=O)NCC(c1ccccc1)c1ccccc1	MBD2 inh 21.4 (no result: ASAP1 inh, ARFGAP1 inh, TCR-CD3 inh) | UHRF1 DNA bind inactive | MBD2 DBD conf inactive
O=C(COC(=O)Cc1ccc(F)cc1)NCc1ccco1	none
Cc1ccc(C)c(S(=O)(=O)N2CCCOC2CNC(=O)C(=O)NCCc2ccco2)c1 (stereo not given)	MBD2 inh 15 | UHRF1 DNA bind inactive | MBD2 DBD conf inactive
CCN(C[C@H]1N[C@@](C)(C(=O)OC)[C@H]2C(=O)N(C)C(=O)[C@@H]12)C(=O)Nc1ccc(C(F)(F)F)cc1	MBD2 inh 14.8, UHRF1 MBD2 ctr 21.6 | UHRF1 DNA bind inactive | MBD2 DBD conf inactive
CC(C)(C)CC(=O)NC(=S)Nc1ccccc1C(F)(F)F	MBD2 inh 15.6, UHRF1 MBD2 ctr 23.1 | UHRF1 DNA bind inactive | MBD2 DBD conf inactive
C=C(C)C(=O)Nc1cccc(C2=NOC3(C2)C[C@@H](C(N)=O)N(C(=O)CC(c2ccccc2)c2ccccc2)C3)c1 (stereo not given in full)	MBD2 inh 26.4, UHRF1 MBD2 ctr 62.5 | UHRF1 DNA bind 60.0 | MBD2 DBD conf 41.7
Cc1ccc(S(=O)(=O)N2CCOCC2)cc1NC(=O)Cn1nnc(-c2ccccc2)n1	none
COc1cccc(-c2cc(C(=O)NC3CCCC3)no2)c1	MBD2 inh 16.3 | UHRF1 DNA bind inactive | MBD2 DBD conf inactive
COc1ccccc1-n1c(SCC(=O)N2CCCCC2)nc(O)c(Cc2ccccc2)c1=O	none
CCCCN(C)S(=O)(=O)c1cc2c(cc1Br)CCN2C(=O)C1CC1	none
COc1ccc(S(=O)(=O)NCC(=O)N(CC(=O)NCC2CCCO2)Cc2ccc(F)cc2)cc1 (stereo not given)	MBD2 inh 14.1 | UHRF1 DNA bind inactive | MBD2 DBD conf inactive
CCN(CC)S(=O)(=O)c1ccc(N2CCOCC2)c(NC(=O)c2ccc(C#N)cc2)c1	MBD2 inh 14, UHRF1 MBD2 ctr 25 | UHRF1 DNA bind inactive | MBD2 DBD conf inactive
Oc1cccc(C(=S)N2CCC(Cc3ccccc3)CC2)c1	none
Cn1cc(-c2coc3c(C(=O)Nc4ccccc4)cccc23)cn1	none
COC(=O)[C@H](CC(C)C)N(Cc1cn(Cc2ccc(C)cc2)nn1)S(=O)(=O)c1ccccc1Br	MBD2 inh 18.4 (no result: ASAP1 inh, ARFGAP1 inh, TCR-CD3 inh) | UHRF1 DNA bind inactive | MBD2 DBD conf inactive
Cc1ccc(-n2ncc3c2CC(C)(C)CC3NC(=O)CCN2CCCO2)cc1 (stereo not given)	none
Cc1ccc(S(=O)(=O)n2cnc3cc([N+](=O)[O-])ccc32)cc1C	MBD2 inh 13.8 | UHRF1 DNA bind inactive | MBD2 DBD conf inactive
O=C(CC[C@H]1O[C@@H](n2ccc(=O)[nH]c2=O)[C@H](O)[C@@H]1O)N[C@@H](Cc1ccccc1)C(=O)NCC1CCCO1 (stereo not given in full)	none
Cc1ccccc1NC(=O)Cn1cnc2c(oc3ccccc32)c1=O	none
CCN(c1ccccc1)S(=O)(=O)c1cccc(C(=O)NCC2(N(C)C)CCCCC2)c1	MBD2 inh 23 | UHRF1 DNA bind inactive | MBD2 DBD conf inactive
CC(=O)N1CCc2cc(S(=O)(=O)NCCC(=O)N(C)Cc3ccccc3F)ccc21	none (no result: ASAP1 inh, ARFGAP1 inh, TCR-CD3 inh)
C=CCN1[C@H](CO)[C@H](c2ccccc2)[C@@H]1C#N	none (no result: ASAP1 inh, ARFGAP1 inh, TCR-CD3 inh)
COc1cc2c(cc1OC)CN(C(=O)CCOc1ccccc1C)CC2	MBD2 inh 13.8 | UHRF1 DNA bind inactive | MBD2 DBD conf inactive
C/C=C(\C)C(=O)Nc1cccc(C2=NOC3(C2)C[C@@H](C(N)=O)N(C(=O)c2ccccc2C(=O)c2ccccc2)C3)c1 (stereo not given in full)	none
COc1ccc(S(=O)(=O)N2CC(O)CC2C(=O)Nc2cccnc2)cc1 (stereo not given)	none
CC1CCC(NC(=O)COC(=O)C2CC3CCCC(C2)C3=O)CC1 (stereo not given)	none
O=C(Nc1cc(S(=O)(=O)N2CCOCC2)ccc1N1CCCC1)c1cc2c(s1)CCCC2	none (no result: ASAP1 inh, ARFGAP1 inh, TCR-CD3 inh)
O=C(NC1CCCCN(Cc2ccc(Cl)cc2)C1=O)c1ccc(F)c(F)c1 (stereo not given)	none (no result: ASAP1 inh, ARFGAP1 inh, TCR-CD3 inh)
CC(=O)Nc1c2c(nn1-c1ccc(C)cc1)CS(=O)(=O)C2	MBD2 inh 70.2 | UHRF1 DNA bind inactive | MBD2 DBD conf inactive
CCCS(=O)(=O)N1CCN(S(=O)(=O)c2ccccc2[N+](=O)[O-])CC1	none
O=C(N=C1SC2CS(=O)(=O)CC2N1CCc1ccccc1)C1CC1 (stereo not given)	none
Cc1ccc(-n2nc3c(c2NC(=O)C2CC2)CS(=O)(=O)C3)cc1	none
CCCCCC[C@@H](CN(CCCC)S(C)(=O)=O)c1ccccc1	none (no result: ASAP1 inh, ARFGAP1 inh, TCR-CD3 inh)
Cc1cccc(NC(=O)CNC(=O)c2cccc(-n3cccc3)c2)c1C	MBD2 inh 31.2, UHRF1 MBD2 ctr 69.2 | UHRF1 DNA bind 62.0 | MBD2 DBD conf 43.8
